Source: PMC10401000 (Proceedings of the National Academy of Sciences of the …, 2023)

Tests used:
β2AR = conditions: cited from earlier work
HASM cells = assay: Magnetic twisting cytometry, HASM cell stiffness; assay type: cell-based, human; conditions: 10 μM ISO
In short: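 Magnetic twisting cytometry: integrin-anchored beads on serum-deprived, post-confluent HASM cells from nonasthma donors, plated at 30,000 cells/cm² on collagen I and kept serum-free for 24 h. Cells were pretreated ± 1 μM test compound for 30 min. […] Stiffness was normalized to each cell's baseline; linear mixed-effect model on log data; 463 to 473 cells.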

Compound | allosteric modulator activity at the β2AR (β2AR) | time to peak relaxation (HASM cells)
Nc1nc(Nc2ccccc2)nc2ccc(Br)cc12 [AS408] | NAM for both ISO-mediated cAMP production and β-arrestin recruitment | –
CC(C)NCC(O)c1ccc(O)c(O)c1 (centres unmarked) [ISO, isoproterenol] | – | 4 to 5 min
